This passage reports inhibition results from ChEMBL document CHEMBL4265907, “Design, synthesis and pharmacological evaluation of N4,N6-disubstituted pyrimidine-4,6-diamine derivatives as potent EGFR inhibitors in non-small cell lung cancer” (Eur J Med Chem, 2018).

In general, inhibition refers to the change of the read-out against control, counted positive when it falls.

In test [1] the target is Fibroblast growth factor receptor 1 (Homo sapiens) (UniProt P11362). Nature of the test: Inhibition of N-terminal GST-tagged human FGFR1 cytoplasmic domain (398 to 822 residues) expressed in baculovirus expression system at […] using FAM-labeled peptide as substrate after 10 mins by mobility shift assay relative to control. In short, it runs like this:
(§1)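 Caliper mobility-shift kinase assay. Kinase in kinase base buffer was preincubated with compound for 10 min at room temperature. FAM-labelled peptide and ATP at Km were then added, and the reaction ran at 28 °C until quenched with buffer. Screening concentration was 1 µM. Percent inhibition = (max − conversion)/(max − min) × 100, with DMSO as max and a low control as min.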

The target of test [2] is Vascular endothelial growth factor receptor 2 (Homo sapiens) (UniProt P35968). Nature of the test: Inhibition of N-terminal GST-tagged human KDR cytoplasmic domain (790 to 1356 residues) expressed in baculovirus expression system at […] using FAM-labeled peptide as substrate after 10 mins by mobility shift assay relative to control. In short, it runs like this: as §1
Sequence of Vascular endothelial growth factor receptor 2 (Homo sapiens) (P35968 whole entry, the tested form may be a part): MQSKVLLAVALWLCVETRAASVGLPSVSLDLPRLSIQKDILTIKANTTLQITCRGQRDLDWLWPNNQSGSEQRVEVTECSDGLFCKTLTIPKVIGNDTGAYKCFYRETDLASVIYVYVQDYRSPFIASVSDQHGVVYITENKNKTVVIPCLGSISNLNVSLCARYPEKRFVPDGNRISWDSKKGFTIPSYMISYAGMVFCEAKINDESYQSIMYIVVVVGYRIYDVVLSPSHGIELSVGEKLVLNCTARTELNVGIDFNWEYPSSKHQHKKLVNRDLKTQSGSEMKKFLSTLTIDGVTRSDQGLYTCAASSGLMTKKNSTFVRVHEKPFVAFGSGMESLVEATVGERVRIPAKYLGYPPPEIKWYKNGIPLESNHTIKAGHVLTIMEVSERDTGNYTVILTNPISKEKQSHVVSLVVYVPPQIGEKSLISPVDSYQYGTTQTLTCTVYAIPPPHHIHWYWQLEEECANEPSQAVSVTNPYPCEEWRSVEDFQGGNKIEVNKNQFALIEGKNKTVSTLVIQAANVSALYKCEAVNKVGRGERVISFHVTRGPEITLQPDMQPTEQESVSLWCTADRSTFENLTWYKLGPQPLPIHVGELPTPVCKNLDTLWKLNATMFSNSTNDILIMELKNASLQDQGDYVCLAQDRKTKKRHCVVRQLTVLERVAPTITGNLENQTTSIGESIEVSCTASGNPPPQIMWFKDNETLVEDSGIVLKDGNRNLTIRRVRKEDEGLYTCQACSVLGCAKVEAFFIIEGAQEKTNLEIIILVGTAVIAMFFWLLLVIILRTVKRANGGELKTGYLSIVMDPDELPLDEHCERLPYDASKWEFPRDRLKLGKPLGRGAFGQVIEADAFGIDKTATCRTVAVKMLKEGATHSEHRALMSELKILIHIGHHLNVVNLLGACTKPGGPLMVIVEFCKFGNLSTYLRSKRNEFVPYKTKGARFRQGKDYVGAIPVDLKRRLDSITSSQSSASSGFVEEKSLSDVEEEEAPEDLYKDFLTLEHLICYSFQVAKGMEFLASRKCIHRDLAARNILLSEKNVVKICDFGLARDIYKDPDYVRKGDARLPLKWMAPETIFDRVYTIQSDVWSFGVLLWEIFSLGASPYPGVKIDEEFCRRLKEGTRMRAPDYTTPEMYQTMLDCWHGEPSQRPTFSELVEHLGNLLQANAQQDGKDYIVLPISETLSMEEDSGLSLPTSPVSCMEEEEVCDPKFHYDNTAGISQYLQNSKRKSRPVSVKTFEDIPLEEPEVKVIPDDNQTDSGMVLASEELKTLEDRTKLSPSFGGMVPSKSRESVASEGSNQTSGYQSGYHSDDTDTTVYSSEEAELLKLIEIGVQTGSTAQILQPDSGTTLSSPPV

As for `Fc1ccc(Nc2cc(Nc3ccc(F)cc3)ncn2)cc1`, the inhibition in test [1] came out at 0.5%; in test [2], 16.8%.

Take `O=C(/C=C/c1ccccc1)Nc1cc(Nc2ccc(N3CCOCC3)cc2)ncn1`: the inhibition in test [1] was -0.3%; in test [2], -5%.

As for `CCOC(=O)CCC(=O)Nc1cc(Nc2cccc(OC)c2)ncn1`, the inhibition is -7.1% in test [1] and 11.3% in test [2].

On to `COc1ccc(Nc2cc(NC(=O)/C=C/c3ccc(F)cc3Br)ncn2)c([N+](=O)[O-])c1`, for which the figures for the inhibition in test [1] and in test [2] were -2.3% and 11.3%, respectively.

On to `O=C(/C=C/c1ccccc1)Nc1cc(Nc2ccc(O)cc2)ncn1`, for which the results for the inhibition in test [1] and in test [2] were -3.7% and 1.3%, respectively.

Turning to `O=C(Nc1cc(Nc2cccc(Cl)c2)ncn1)c1ccc(F)cc1`, the inhibition in test [1] is 4.2%; in test [2], -0.6%.

Regarding `COc1cccc(Nc2cc(NC(=O)CCC(=O)O)ncn2)c1`, the inhibition in test [1] amounted to 0.5%; in test [2], 12.4%.

With `COc1cccc(Nc2cc(NC(=O)c3ccccc3)ncn2)c1`, the results for the inhibition in test [1] and in test [2] were -6% and -0.2%, respectively.

As for `CCOC(=O)CCC(=O)Nc1cc(Nc2ccc(N3CCN(C)CC3)cc2)ncn1`, the inhibition in test [1] was -6.6%; in test [2], 4.9%.

For the molecule `O=C(/C=C/c1ccc(F)cc1Br)Nc1cc(Nc2ccc(Cl)cc2Cl)ncn1`, the values for the inhibition in test [1] and in test [2] were -4.6% and 15.2%, respectively.

With `Cc1ccc(Nc2cc(NC(=O)c3ccc(F)cc3)ncn2)cc1`, the inhibition in test [1] is -4.8%; in test [2], 10.9%.

`O=C(Nc1cc(N2CCOCC2)ncn1)c1ccccc1`: the inhibition in test [1] is -1.8%; in test [2] it was 10.1%.

As to `CC(C)OC(=O)CCC(=O)Nc1cc(Nc2ccc(F)cc2)ncn1`, the figures for the inhibition in test [1] and in test [2] were -6.5% and 2.5%, respectively.

As for `Fc1ccc(Nc2cc(Nc3ccc(Cl)cc3)ncn2)cc1`, the inhibition amounted to 1.8% in test [1] and 6.1% in test [2].

In the case of `COc1ccc(/C=C/C(=O)Nc2cc(Nc3cccc(Br)c3)ncn2)cc1`, the inhibition in test [1] is -5.4%; in test [2] it was 8.5%.

Regarding `COc1ccc(OC)c(Nc2cc(Nc3ccc(Cl)cc3)ncn2)c1`, the inhibition is -8.2% in test [1] and 6.5% in test [2].

Regarding `CCOC(=O)CCC(=O)Nc1cc(Nc2cc(OC)ccc2OC)ncn1`, the inhibition is -8.8% in test [1] and 9.7% in test [2].

In the case of `CCOC(=O)CCCC(=O)Nc1cc(Nc2cc(OC)ccc2OC)ncn1`, the inhibition in test [1] is -9.3%; in test [2], 0.9%.

For the molecule `Clc1cccc(Nc2cc(Nc3cccc(Br)c3)ncn2)c1`, the inhibition was -3.6% in test [1] and 20% in test [2].

Turning to `CCOC(=O)CCC(=O)Nc1cc(Nc2cccc(C(=O)OCC)c2)ncn1`, the values for the inhibition in test [1] and in test [2] were 2.6% and 19.7%, respectively.

Regarding `O=C(O)CCC(=O)Nc1cc(Nc2cccc(Cl)c2)ncn1`, the inhibition in test [1] was -3.6%; in test [2], 0.6%.

For the molecule `COc1ccc(/C=C/C(=O)Nc2cc(Nc3ccc(Cl)cc3Cl)ncn2)cc1`, the inhibition is -4% in test [1] and 6.1% in test [2].

On to `O=C(Nc1cc(Nc2ccc(N3CCOCC3)cc2)ncn1)c1ccc(F)cc1`, for which the figures for the inhibition in test [1] and in test [2] were 3.5% and 1.7%, respectively.

Consider `O=C(/C=C/c1ccc(F)cc1Br)Nc1cc(Nc2ccc(N3CCOCC3)cc2)ncn1`, for which the inhibition in test [1] is -2.8%; in test [2], 0.6%.

For `CN1CCN(c2cc(NC(=O)CCCC(=O)O)ncn2)CC1`, the inhibition in test [1] was -2.3%; in test [2], 13.6%.

In the case of `COc1cccc(Nc2cc(Nc3cccc(Br)c3)ncn2)c1`, the inhibition in test [2] worked out at 20.5%.

With `CCOC(=O)c1ccc(Nc2cc(NC(=O)CCC(=O)O)ncn2)cc1`, the inhibition in test [1] was -5.4%; in test [2] it was 4.9%.

In the case of `COc1ccc(Nc2cc(NC(=O)c3ccccc3)ncn2)c([N+](=O)[O-])c1`, the inhibition in test [1] turned out to be 5.2%; in test [2], 8.9%.

With `CCOC(=O)CCC(=O)Nc1cc(NCCc2cccs2)ncn1`, in test [2], the inhibition came out at 13.6%.

As for `CC(C)OC(=O)CCC(=O)Nc1cc(Nc2ccc(C(=O)OC(C)C)cc2)ncn1`, the inhibition in test [1] is -2.3%; in test [2] it was 4.9%.

With `Clc1cccc(Nc2cc(Nc3cccc(Cl)c3)ncn2)c1`, the inhibition in test [1] is -9.8%; in test [2], 0.6%.

Consider `CN1CCN(c2ccc(Nc3cc(NC(=O)/C=C/c4ccc(F)cc4)ncn3)cc2)CC1`, for which the inhibition in test [1] is -5.4%; in test [2], 21.8%.

Take `CCCC(C)OC(=O)CCC(=O)Nc1cc(Nc2cccc(C(=O)OC(C)CCC)c2)ncn1` (configuration not stated): the inhibition in test [1] was -5%; in test [2], 4.9%.

As to `CCOC(=O)CCC(=O)Nc1cc(Nc2ccc(S(N)(=O)=O)cc2)ncn1`, the inhibition in test [1] was -3.6%; in test [2], 7.7%.

Take `COc1ccc(Nc2cc(NC(=O)c3ccc(F)cc3)ncn2)cc1`: the inhibition in test [1] was 0.5%; in test [2] it was -3.4%.

As for `CN1CCN(c2cc(NC(=O)/C=C/c3ccc(F)cc3)ncn2)CC1`, the inhibition is -6.1% in test [1] and 7.7% in test [2].

Regarding `CCOC(=O)CCC(=O)Nc1cc(Nc2ccc(Cl)cc2)ncn1`, the inhibition in test [1] was -3.6%; in test [2], 22.5%.

Turning to `CCOc1ccc(Nc2cc(NC(=O)c3ccc(F)cc3)ncn2)cc1`, the inhibition in test [1] is 5.9%; in test [2], 5.3%.

With `COc1cccc(Nc2cc(Nc3ccc(Cl)cc3)ncn2)c1`, the inhibition is -4% in test [1] and 12.8% in test [2].

As to `COc1cccc(Nc2cc(NC(=O)/C=C/c3ccccc3)ncn2)c1`, the inhibition in test [1] was -0.4%; in test [2], 9.3%.

As to `CCCC(C)OC(=O)CCC(=O)Nc1cc(Nc2cccc(Br)c2)ncn1` (configuration not stated), the inhibition was -4.9% in test [1] and 14.8% in test [2].

On to `CCOC(=O)CCC(=O)Nc1cc(Nc2ccc(C(=O)OCC)cc2)ncn1`, for which the results for the inhibition in test [1] and in test [2] were -4.6% and 6.5%, respectively.

Turning to `COc1cccc(Nc2cc(NC(=O)c3ccc(F)cc3)ncn2)c1`, the inhibition was found to be 4.3% in test [1] and 20.8% in test [2].

Consider `COc1ccc(/C=C/C(=O)Nc2cc(N3CCN(C)CC3)ncn2)cc1`, for which the inhibition in test [1] is -6.1%; in test [2] it was 1.7%.

Take `Clc1ccc(Nc2cc(Nc3ccc4[nH]ncc4c3)ncn2)cc1`: the inhibition in test [1] was -5.3%; in test [2], -1.4%.

Consider `COc1ccc(/C=C/C(=O)Nc2cc(Nc3ccc(Cl)cc3)ncn2)cc1`, for which the inhibition in test [1] is -8.8%; in test [2], 0.9%.

Turning to `COc1ccc(OC)c(Nc2cc(Nc3cc(OC)ccc3OC)ncn2)c1`, the inhibition in test [1] was -2.7%; in test [2], 13.6%.

Turning to `COc1ccc(/C=C/C(=O)Nc2cc(N3CCOCC3)ncn2)cc1`, the inhibition in test [1] was -4.8%; in test [2] it was 7.3%.

For the molecule `CN1CCN(c2ccc(Nc3cc(NC(=O)CCC(=O)O)ncn3)cc2)CC1`, in test [2], the inhibition is 18.8%.

Turning to `O=C(Nc1cc(Nc2cccc(Cl)c2)ncn1)c1ccccc1`, the inhibition in test [1] was -5.8%; in test [2], -6.2%.

Regarding `COc1ccc(Nc2cc(NC(=O)/C=C/c3ccccc3)ncn2)cc1`, the results for the inhibition in test [1] and in test [2] were 8.7% and 9.3%, respectively.

For the molecule `CCOc1ccc(Nc2cc(NC(=O)/C=C/c3ccccc3)ncn2)cc1`, the inhibition in test [1] was determined as 1.5%; in test [2], 0.6%.

`O=C(/C=C/c1ccc(F)cc1)Nc1cc(Nc2ccc(Cl)cc2)ncn1`: the inhibition in test [1] came out at 3.1%; in test [2], 10.1%.

On to `O=C(O)CCCC(=O)Nc1cc(Nc2ccccc2Br)ncn1`, for which the inhibition in test [1] is -9.3%; in test [2], 16.8%.

In the case of `O=C(/C=C/c1ccc(F)cc1)Nc1cc(Nc2ccc(N3CCOCC3)cc2)ncn1`, the inhibition in test [1] was -3.9%; in test [2] it was 1.3%.

On to `CCOC(=O)c1ccc(Nc2cc(Nc3ccc(C(=O)OCC)cc3)ncn2)cc1`, for which the inhibition in test [1] turned out to be 0%; in test [2], 3.7%.

As to `CCOc1ccc(Nc2cc(NC(=O)/C=C/c3ccc(OC)cc3)ncn2)cc1`, the inhibition was found to be 0.7% in test [1] and 20.4% in test [2].

With `O=C(Nc1cc(Nc2ccc(Cl)cc2)ncn1)c1ccccc1`, the inhibition in test [1] was -1.3%; in test [2], -1.4%.

With `CCOc1cccc(Nc2cc(NC(=O)c3ccc(F)cc3)ncn2)c1`, the inhibition in test [1] worked out at 2.2%; in test [2], 6.1%.

As for `Clc1ccc(Nc2cc(Nc3cccc(Cl)c3)ncn2)cc1`, the inhibition in test [1] is -3.4%; in test [2], 7.3%.

`O=C(/C=C/c1ccc(F)cc1Br)Nc1cc(N2CCOCC2)ncn1`: the values for the inhibition in test [1] and in test [2] were -7.1% and 5.7%, respectively.

Take `O=C(O)CCC(=O)Nc1cc(Nc2cccc(Br)c2)ncn1`: the inhibition was -5.3% in test [1] and 19.2% in test [2].

For `O=C(/C=C/c1ccc(F)cc1)Nc1cc(Nc2ccc(Cl)cc2Cl)ncn1`, the inhibition in test [1] was -2.9%; in test [2], 2.5%.

Turning to `CCOC(=O)CC(=O)Nc1cc(Nc2ccc(F)cc2)ncn1`, the inhibition in test [1] is -1.1%; in test [2], 1.7%.

With `O=C(O)CCC(=O)Nc1cc(Nc2cccc(C(=O)O)c2)ncn1`, the inhibition in test [2] worked out at 10.9%.

As for `CCOC(=O)c1c(Nc2cc(NC(=O)CCC(=O)OC(C)C)ncn2)sc2c1CCCC2`, the inhibition in test [1] was -4.1%; in test [2], 16.4%.

Take `CCNc1cc(Nc2cc(OC)ccc2OC)ncn1`: the inhibition was -0.4% in test [1] and 34.5% in test [2].

For `COc1ccc(Nc2cc(NC(=O)/C=C/c3ccccc3)ncn2)c([N+](=O)[O-])c1`, the inhibition in test [1] is -4.9%; in test [2] it was 2.5%.
